Compound activity as filed in PubChem.
A selection: hits, their analogues and other compounds. The true share with any hit is near 2.3%.
PAFAH2 inh: PAFAH2 enzyme inhibitors, primary screen, biochemical, fluorescence polarization, human | recombinant PAFAH2, FP-rhodamine activity probe | inhibition, % at 3.39 µM | 340,000 compounds, 0.99% hits | AID 492956, 2010;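 active = inhibition above the mean over all tested compounds plus 3 SD, cut at about 30% in these data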;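 also: inhibitors block probe labeling of enzyme so polarization drops; 0% = enzyme with DMSO and 100% = wells lacking PAFAH2 protein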
TDP2 absorb: human TDP2 enzyme inhibitors, primary screen, biochemical, epi absorbance, recombinant enzyme; T5PNP hydrolysis, p-nitrophenol absorbance 415 nm; AID 720702, 2013; 370,000 compounds, 0.34% hits; inhibition, % at 12.8 µM;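 active = inhibition above the mean of all tested compounds plus 3 SD, set per campaign, cut at about 25% in these data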;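 also: 0% = DMSO with enzyme and 100% = buffer with substrate but no TDP2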
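Assay system: recombinant human TDP2 / Reagent: T5PNP substrate at 5 mM, a TopII-DNA adduct mimic / Measured by: epi absorbance from released p-nitrophenol / Evaluation: % inhibition relative to enzyme-containing and enzyme-free wells / Control set: enzyme-free and DMSO wells / Replicates: each compound tested once, singlicate / Schedule: enzyme reaction with compound for 2 h at 37 °C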
Apaf-1 inh: inhibitors of human Apaf-1 apoptosome, primary screen, biochemical, DEVD-Rh110 fluorescence, uHTS; Apoptotic protease-activating factor 1 (Homo sapiens), O14727; reconstituted apoptosome caspase-3 activity; inhibition, % at 20 µM; 330,000 compounds, 0.71% hits; AID 489030, 2010; active = inhibition of at least 40% at 20 µM;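 also: plate controls were DMSO wells for no effect and DEVD-CHO caspase inhibitor wells for full effect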
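Material: cell-free apoptosome with Apaf-1, procaspase-3 and caspase-9; Buffer or medium: Hepes pH 7.5 with detergent and BSA; Reagent: cytochrome c trigger plus (Z-DEVD)2-Rh110 caspase-3 substrate; Times: compound with Apaf-1, dATP, procaspase-3 30 min, then 50 min reaction, room temperature; Technique: Rh110 fluorescence intensity.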
PAFAH1B3 inh: PAFAH1B3 enzyme inhibitors, primary screen, biochemical, fluorescence polarization, human | Platelet-activating factor acetylhydrolase IB subunit alpha1 (Homo sapiens), Q15102 | inhibition, % at 3.39 µM | recombinant PAFAH1B3, FP-rhodamine probe | 340,000 compounds, 0.28% hits;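 active = inhibition above the screen-wide average of all tested compounds plus 3 SD, cut at about 25% in these data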;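 also: 0% = enzyme with DMSO only and 100% = wells lacking PAFAH1B3 protein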
Target sequence (Q15102 whole entry, looked up): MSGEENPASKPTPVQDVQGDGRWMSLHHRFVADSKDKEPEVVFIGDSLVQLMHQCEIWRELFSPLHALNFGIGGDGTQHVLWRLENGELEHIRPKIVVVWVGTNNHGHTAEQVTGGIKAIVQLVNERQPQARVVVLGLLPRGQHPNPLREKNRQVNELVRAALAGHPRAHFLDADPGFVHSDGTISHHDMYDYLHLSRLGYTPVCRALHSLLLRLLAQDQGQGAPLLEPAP
PAFAH1B2 FP inh: PAFAH1B2 enzyme inhibitors, primary screen, biochemical, fluorescence polarization, human | Platelet-activating factor acetylhydrolase IB subunit alpha2 (Homo sapiens), P68402 | recombinant PAFAH1B2, FP-rhodamine activity probe | 340,000 compounds, 1.2% hits | inhibition, % at 3.39 µM;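 active = inhibition above the mean of all tested compounds plus 3 SD, cut at about 24% in these data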;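 also: 0% = enzyme with DMSO and 100% = wells lacking PAFAH1B2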
Target sequence (P68402 whole entry, looked up): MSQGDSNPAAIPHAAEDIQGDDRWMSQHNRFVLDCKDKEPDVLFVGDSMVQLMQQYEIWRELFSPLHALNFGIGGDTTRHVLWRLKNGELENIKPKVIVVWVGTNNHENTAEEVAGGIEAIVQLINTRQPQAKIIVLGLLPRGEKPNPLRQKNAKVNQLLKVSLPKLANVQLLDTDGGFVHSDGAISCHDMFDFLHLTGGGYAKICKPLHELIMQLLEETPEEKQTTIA
* hit, by the source's call; . = not tested or not shown.

SMILES	PAFAH2 inh	TDP2 absorb	Apaf-1 inh	PAFAH1B3 inh	PAFAH1B2 FP inh
O=C1N[C@@H](Cc2ccccc2)COC(=O)[C@@H](Cc2ccc(F)cc2)C/C=C\C[C@@H]1CC(=O)N(CCO)Cc1ccccc1	1.4	-23.0	36.3	-1.7	41.4*
Cc1nn(-c2ccccc2)c(=O)c2ccccc12	13.3	-2.0	6.9	9.0	1.8
CCOCCCNC(=S)N1CCCN(c2nc3cc(C)c(C)cc3cc2C#N)CC1	2.5	-0.5	28.7	4.1	6.9
CCN(CC(=O)NCc1ccc(Cl)cc1)C(=O)/C=C/c1ccc(C#N)cc1	-0.9	-12.5	12.7	1.6	1.5
O=C(O)c1ccn2c(C(=O)c3ccc(Cl)cc3)c(-c3ccccc3)cc2c1	8.1	-11.1	0.3	-2.6	59.0*
COC(=O)[C@@]1(OC(C)=O)CC(OC(C)=O)[C@H](OC(C)=O)[C@H](OC(C)=O)C1Br (stereo partly drawn)	.	6.9	.	.	.
COc1ccc(CNC(=O)C(=O)NCCC2CCCCN2S(=O)(=O)c2cccs2)cc1 (stereo not drawn)	-2.1	3.6	12.0	-0.8	24.9*
COc1cc(C(=O)OCC(C)=O)ccc1OCc1c(C)noc1C	0.7	5.5	.	8.6	1.9
CC(=O)Nc1nc2ncccn2c1-c1ccc(C)cc1	.	-4.9	.	.	.
Nc1c(C(=O)NCc2ccco2)c2nc3ccccc3nc2n1CCc1ccc(F)cc1	-10.9	0.9	77.6*	2.6	1.6
O=C1NC(=S)/C(=C\c2ccc(-c3ccccc3Cl)o2)S1	41.1*	0.6	.	24.2	9.1
CCc1cccc(Nc2cnn(C34C[C@@H]5C[C@@H](CC(CC(=O)O)(C5)C3)C4)c(=O)c2Cl)c1	-1.3	-7.5	3.1	2.0	32.3*
CCNc1nc(NC(C)(C)C)nc(SC(C(C)=O)C(C)=O)n1	-12.2	8.2	9.2	1.0	24.9*
O=C(CCN1C(=O)/C(=C/c2ccccc2Cl)SC1=S)NC1=NCCS1	5.1	4.8	17.8	-3.7	34.0*
CC(NC(=O)c1ccccc1NS(=O)(=O)c1ccc(CCC(=O)O)cc1)c1ccccc1 (stereo not drawn)	2.1	-7.2	8.7	5.9	28.0*
CO[C@H]([C@H](C)/C=C/N(C)C=O)[C@@H](C)C(=O)CC[C@H](C)[C@H](O)[C@H](C)[C@H]1OC(=O)/C=C/C(C)=C/C[C@H](O)C[C@@H]2C=CC[C@@H](C[C@H](OC)[C@@H](C)[C@@H](OC)C[C@@H](OC)[C@@H]1C)O2	.	-14.3	.	.	.
CCN(CC(=O)NCc1ccc(Cl)cc1)C(=O)/C=C/c1ccccc1	2.2	4.5	3.7	6.1	26.5*
COc1ccccc1NC(=O)c1ccc(NC(=O)COC(=O)c2ccc(O)cc2)cc1	49.6*	7.5	-4.1	1.6	-4.0
COc1cccc2c1C(=O)c1c(O)c3c(c(O)c1C2=O)C[C@@](O)(C(C)=O)C[C@@H]3O[C@H]1C[C@H](N)[C@H](O)[C@H](C)O1	54.1*	9.3	.	37.2*	51.0*
Cc1ccc(NC(=O)COC(=O)CCC2CCCC2)cc1S(=O)(=O)N1CCOCC1	32.4*	-8.3	17.1	0.4	4.2
O=C(COC(=O)Cc1ccc(Cl)cc1)NCc1ccc2c(c1)OCO2	-3.9	-4.8	6.3	6.7	7.3
CCOC(=O)[C@]12CCCCC/C=C\1N(Cc1ccc(OC)cc1)C(=O)[C@H]2CC(=O)NCC12CC3CC(CC(C3)C1)C2	.	14.8	.	.	.
COc1cc([N+](=O)[O-])ccc1NC(=O)CN1CCc2cc(OC)c(OC)cc2C1	1.3	-2.4	44.1*	3.1	1.1
Fc1ccc(-c2c[nH]c(=S)n2Cc2ccccc2)cc1	3.8	5.1	18.5	7.6	26.6*
CSc1ccc(C2Nc3cccc4cccc(c34)N2)cc1	0.4	15.2	8.1	14.1	1.4
CS(=O)(=O)N1CC(C(=O)O)Oc2ccc(CC(=O)O)cc21 (stereo not drawn)	1.1	-6.2	-10.0	3.0	0.8
COC(=O)[C@]12C[C@H](CC(=O)N3CCSCC3)C(=O)N(Cc3ccc4c(c3)OCO4)C1=C[C@H](COCc1ccccc1)O[C@@H]2C	.	0.5	.	.	.
COC(=O)C1=C(C)N(Cc2ccc(C(F)(F)F)cc2)C(=NCc2ccccc2)NC1c1cccc(C(F)(F)F)c1 (stereo not drawn)	.	-6.6	.	.	.
COc1ccc(OCc2nn3c(-c4ccccc4)nnc3s2)cc1	.	-3.0	.	.	.
Cc1ccc(/C=C2/C(=O)ON=C2c2ccccc2)o1	13.8	9.2	-3.0	6.5	17.5
